KDM4C inh – KDM4C (human) demethylase inhibition; 96,000 compounds, 0.15% hits; GST-KDM4C 2-372, H3K9me3 peptide, LANCE TR-FRET; inhibition, % at 12.5 µM;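 active means mean replicate inhibition above about 25%, with at least 55% of replicates also reaching it, limit read from the data, passing the limit was not always enough; inconclusive means only one of those two conditions met; inactive means neither condition met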
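Test system – GST-tagged GASC-1 (JMJD2C) catalytic fragment, aa 2-372 · Medium – HEPES buffer, pH 7.5, plus ascorbate · Reagent – H3K9me3 peptide with Fe(II)/2OG · Compound – one test concentration per compound · Timing – 30 min reaction, 60 min detection, RT · Technique – TR-FRET with Eu antibody and ULight streptavidin, EDTA stop · Read-out basis – inhibition from TR-FRET ratio decrease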
T cruzi growth-1 – T. cruzi proliferation inhibition. T. cruzi beta-gal in NIH3T3, GalScreen luminescence, 90 h. AID 624255. 77,000 compounds, 5.9% hits. inhibition, % at 8.34 µM;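 active means mean inhibition above about 93%, with at least 55% of replicates each passing it, limit read from the data, passing the limit was not always enough; inconclusive means only one of those two conditions holds; inactive means neither condition holds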
IDH1 R132H inh – blocks human IDH1 R132H reductase activity; O75874; 70,000 compounds, 0.18% hits; inhibition, % at 10 µM; diaphorase/resazurin fluorescence, 60 min; in the data active means inhibition above about 34%; inconclusive means no clear call, values can overlap the other calls; inactive means below about 11%;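 further: 0% = DMSO and 100% = no enzyme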
Target sequence (O75874 whole entry R132H): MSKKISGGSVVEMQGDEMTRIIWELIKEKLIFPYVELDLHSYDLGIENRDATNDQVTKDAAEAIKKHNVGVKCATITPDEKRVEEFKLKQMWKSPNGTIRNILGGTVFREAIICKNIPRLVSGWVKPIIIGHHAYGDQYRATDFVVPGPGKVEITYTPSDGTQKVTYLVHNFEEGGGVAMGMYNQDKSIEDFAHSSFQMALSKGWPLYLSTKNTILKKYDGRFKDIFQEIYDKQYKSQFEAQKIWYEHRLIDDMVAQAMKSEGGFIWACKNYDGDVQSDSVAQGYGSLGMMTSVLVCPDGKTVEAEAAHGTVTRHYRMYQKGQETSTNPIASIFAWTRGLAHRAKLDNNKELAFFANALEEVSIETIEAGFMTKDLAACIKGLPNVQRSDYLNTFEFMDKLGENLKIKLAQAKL
T cruzi growth-2 – inhibitors of T. cruzi proliferation | T. cruzi beta-gal in NIH3T3, GalScreen luminescence, 90 h | shares compounds with T cruzi growth-1 | AID 651739 | 5,600 compounds, 72% hits | inhibition, % at 8.35 µM;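 active means mean replicate inhibition above about 95% and at least 55% of replicates individually reaching it, limit read from the data; inconclusive means only one of the two criteria is met; inactive means neither criterion is met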
T cruzi growth-3 – blocks T. cruzi growth in NIH3T3 host cells | 5,600 compounds, 21% hits | T. cruzi beta-gal in NIH3T3, GalScreen luminescence, 90 h | shares compounds with T cruzi growth-1 | inhibition, % at 2.09 µM;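 active means mean inhibition above about 95%, with at least 55% of replicates also reaching it, limit read from the data; inconclusive means meets just one of the two conditions; inactive means meets neither condition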;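 further: plate controls were neutral control median for no effect and positive control median for full effect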
3T3 cytotox – kills mouse NIH/3T3 fibroblasts; shares compounds with T cruzi growth-1; NIH/3T3 viability, CellTiter-Glo ATP luminescence, 90 h; cytotoxicity (signal decrease), % at 8.35 µM; 5,600 compounds, 14% hits;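 active means mean signal decrease across replicates above about 35% based on untreated-well scatter, with enough replicates individually passing, limit read from the data; inconclusive means no rule stated though some were filed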;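 further: 0% = median of neutral control wells and 100% = median of positive control wells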
NIH3T3 tox 2 – kills mouse NIH/3T3 fibroblasts; shares compounds with T cruzi growth-1; NIH/3T3 viability, CellTiter-Glo ATP luminescence, 90 h; inhibition, % at 24.9 µM; 5,600 compounds, 56% hits;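 active means mean loss of cell viability signal at or above a set limit, and enough replicates individually reaching it; inconclusive means meets only the mean limit or only the replicate share; inactive means meets neither condition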;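 further: 0% = median of neutral control wells and 100% = median of positive control wells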
An asterisk follows results filed as active; u = inconclusive; x = not tested or not shown; ! = not confirmed by another sample. This excerpt belongs to a sample that is enriched for hits.

SMILES	KDM4C inh	T cruzi growth-1	IDH1 R132H inh	T cruzi growth-2	T cruzi growth-3	3T3 cytotox	NIH3T3 tox 2
CC(C)CC#Cc1ccc2c(c1)O[C@@H](CN(C)S(=O)(=O)c1ccc(F)cc1)[C@H](C)CN([C@H](C)CO)S2(=O)=O	0	x	-1	x	x	x	x
CNC(=O)C[C@@H]1CC[C@H]2[C@@H](COc3ccc(NC(=O)Nc4cc(C)cc(C)c4)cc3C(=O)N2C)O1	2	-8	x	x	x	x	x
C[C@@H]1CN([C@@H](C)CO)C(=O)c2cc(NC(=O)C3CCCCC3)ccc2O[C@@H](C)CCCCO[C@H]1CN(C)C(=O)Nc1cccc2ccccc12	-4	70	0	x	x	x	x
C[C@H]1CN([C@@H](C)CO)S(=O)(=O)c2ccc(/C=C/c3ccccc3)cc2O[C@H]1CN(C)Cc1cccnc1	-3	x	x	x	x	x	x
CCc1ccc(C(Nc2ccccn2)c2ccc3ccc(C)nc3c2O)cc1 (centres undefined)	x	x	0	x	x	x	x
CO[C@H]1CN(C)C(=O)c2ccc(NC(=O)NC(C)C)cc2OC[C@H](C)NC[C@@H]1C	-1	x	x	x	x	x	x
Cc1ccc(S(=O)(=O)N(C)C[C@H]2Oc3cc(C#CC4CCCC4)ccc3S(=O)(=O)N([C@H](C)CO)C[C@H]2C)cc1	10	126*	0	97*!	117*	21	38*!
C[C@H](CO)N1C[C@H](C)[C@@H](CN(C)C)Oc2ncc(C#Cc3ccccc3F)cc2C1=O	2	23	1	x	x	x	x
C[C@@H]1CN([C@@H](C)CO)C(=O)c2cc(NS(=O)(=O)c3ccc(Cl)cc3)ccc2O[C@@H]1CN(C)S(=O)(=O)c1ccc(Cl)cc1	0	u	0	113*	42	28	65*
N#C[C@@H]1[C@@H](c2ccc(-c3ccccc3)cc2)[C@@H](CO)N1C(=O)Cc1ccncc1	-12	93	0	x	x	x	x
CN1c2ccc(-c3cccc(C#N)c3)cc2[C@H]2[C@H](CCN2C(=O)C2CC2)[C@H]1CO	0	x	x	x	x	x	x
C[C@@H]1CN([C@@H](C)CO)S(=O)(=O)c2ccc(-c3ccccc3F)cc2O[C@H]1CN(C)Cc1ccncc1	1	116*	1	88	97*	65*	101*
CCNC(=O)C[C@@H]1CC[C@@H]2[C@@H](COc3ccc(NC(=O)Nc4cccc(F)c4)cc3C(=O)N2C)O1	-2	-6	x	x	x	x	x
COCC(=O)NC[C@H]1N[C@H](CO)[C@H]1c1ccc(-c2ccccc2F)cc1	2	15	x	x	x	x	x
O=C(Nc1cc(F)ccc1F)N1CC(=O)N2[C@@H](CO)[C@H](c3ccc(C#CC4CCCCC4)cc3)[C@@H]2C1	-1	x	x	x	x	x	x
CCCNC(=O)N1[C@@H](C#N)[C@@H](c2ccc(-c3ccc(C(=O)N(C)C)cc3)cc2)[C@@H]1CO	0	34	x	x	x	x	x
C[C@@H]1CN([C@@H](C)CO)S(=O)(=O)c2ccc(-c3ccncc3)cc2O[C@H]1CN(C)C(=O)c1cccc(F)c1	-2	111*	-2	96*	87	10	25*
CN1C(=O)c2cc(NC(=O)c3ccc(F)c(F)c3)ccc2OC[C@@H]2O[C@H](CC(=O)N[C@@H]3CCN(Cc4ccccc4)C3)CC[C@@H]21	3	108*	x	u	87	13	54*
Cc1cccc(S(=O)(=O)N2CCCCN3[C@@H](CO)[C@H](c4ccc(C#C[C@H](C)O)cc4)[C@@H]3C2)c1	0	45	x	x	x	x	x
O=C(C[C@H]1C[C@H]2c3cc(NC(=O)c4ccc5c(c4)OCO5)ccc3O[C@H]2[C@@H](CO)O1)NCc1ccc(Cl)cc1	-2	1	0	x	x	x	x
O=C(O)[C@@H]1[C@@H](CO)[C@@H]2Cn3c(ccc(C4=CCCCC4)c3=O)[C@@H]2N1Cc1ccccc1F	-1	10	x	x	x	x	x
Cc1noc(C)c1NC(=O)N(C)C[C@H]1Oc2ncc(/C=C/c3ccccc3)cc2C(=O)N([C@@H](C)CO)C[C@H]1C	-3	x	x	x	x	x	x
Cc1noc(C)c1NC(=O)N1C[C@H](O)COC[C@H]2O[C@@H](CC(=O)NCC3CC3)CC[C@@H]21	0	4	x	x	x	x	x
C[C@@H]1CN([C@@H](C)CO)C(=O)c2cc(NC(=O)Nc3ccc(C(F)(F)F)cc3)ccc2O[C@@H](C)CCCCO[C@@H]1CN(C)Cc1ccc(C(F)(F)F)cc1	0	95*	x	102*	105*	-4	-33
COCC(=O)N[C@H]1C=C[C@H](CC(=O)NCc2ccc(Cl)cc2)O[C@@H]1CO	0	-67	0	x	x	x	x
SMILES	KDM4C inh	T cruzi growth-1	IDH1 R132H inh	T cruzi growth-2	T cruzi growth-3	3T3 cytotox	NIH3T3 tox 2
O=C(NCC1CC1)[C@@H]1[C@@H](CO)[C@@H]2Cn3c(ccc(C4=CCCC4)c3=O)[C@@H]2N1Cc1ccccc1F	2	86	x	x	x	x	x
O=C(C1CCC1)N1CCCCN2[C@H](C1)[C@H](c1ccc(C#CC3(O)CCCC3)cc1)[C@@H]2CO	0	73	x	x	x	x	x
CCNC(=O)[C@H]1[C@H](CO)[C@H]2Cn3c(ccc(-c4ccccc4OC)c3=O)[C@H]2N1S(C)(=O)=O	0	43	x	x	x	x	x
CC=Cc1ccc2n(c1=O)C[C@@H]1[C@@H](CO)[C@H](C(=O)N[C@@H](C)c3ccccc3)[C@H]2N1Cc1ccccc1 (mixture of isomers)	0	x	x	x	x	x	x
C[C@@H]1CN([C@H](C)CO)S(=O)(=O)c2ccc(C#CC3CC3)cc2O[C@H]1CN(C)CC1CCOCC1	2	u	-1	101*	27	50*	91*
COc1ccc(CN(C)C[C@H]2OCCCC[C@@H](C)Oc3ccc(NS(=O)(=O)c4ccc(F)cc4)cc3C(=O)N([C@H](C)CO)C[C@@H]2C)cc1	1	3	2	x	x	x	x
O=C(C1CCC1)N1CCCCN2[C@H](CO)[C@H](c3ccc(C#CC4(O)CCCC4)cc3)[C@@H]2C1	0	u	x	99*	65	20	39*
O=C(N[C@H]1C=C[C@@H](CC(=O)N2CCOCC2)O[C@H]1CO)c1ccccn1	0	-11	0	x	x	x	x
COc1ccc(CN2C[C@@H](O)COC[C@@H]3O[C@@H](CC(=O)NCc4ccccc4Cl)CC[C@H]32)cc1	2	8	x	x	x	x	x
C[C@@H]1CN([C@@H](C)CO)C(=O)c2c(c3ccccc3n2C)-c2ccccc2CO[C@@H]1CN(C)Cc1ccc(O)cc1	-1	x	x	x	x	x	x
N#Cc1ccc(-c2ccc3c(c2)[C@H]2[C@H](CCN2Cc2ccc4c(c2)OCO4)[C@H](CO)N3)cc1	0	u	x	106*	69	-6	105*
C[C@H](CO)N1C[C@H](C)[C@@H](CN(C)C(=O)C2CCOCC2)Oc2cc(C3=CCCC3)ccc2S1(=O)=O	0	u	x	67	6	20	29*
C[C@@H]1CN([C@@H](C)CO)S(=O)(=O)c2ccc(C3=CCCCC3)cc2O[C@H]1CN(C)C(=O)Cc1ccccc1	-3	u	0	105*	41	53*	52*
COc1ccc(NC(=O)Nc2ccc3c(c2)CC(=O)N([C@@H](C)CO)C[C@@H](C)[C@H](CN(C)CC2CC2)O3)cc1	0	26	3	x	x	x	x
